In brackets after ≈: the same amount, converted by molar mass.
How the values were obtained:
[1] = molecular target: Protein mono-ADP-ribosyltransferase PARP12 (Homo sapiens, UniProt Q9H0J9); assay: Inhibition of human PARP12 using NAD+ as substrate by fluorescence assay
[2] = molecular target: cGMP-dependent protein kinase 1 (Homo sapiens) (UniProt Q13976); assay: Inhibition of PRKG1 (unknown origin) at 10 uM after 60 mins in presence of [gamma-33P]-ATP by microplate scintillation counting
Outline: (§1)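 A panel of 320 wild-type protein kinases was screened with the compound at 10 μM. Activity is reported as percent inhibition.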

[3] = molecular target: Maternal embryonic leucine zipper kinase (Homo sapiens) (UniProt Q14680); assay: Inhibition of MELK (unknown origin) at 10 uM after 60 mins in presence of [gamma-33P]-ATP by microplate scintillation counting; outline: as §1
[4] = tested on: Canis familiaris; assay: Clearance in Beagle dog at 7 mg/kg, po measured up to 24 hrs postdose; type: ADME, organism-based, Canis lupus familiaris; details: in vivo
[5] = Oral bioavailability in ICR mouse at 5 mg/kg measured up to 24 hrs postdose; type: ADME, organism-based; details: in vivo
[6] = tested on: Mus musculus; assay: Toxicity in immunocompetent BDF1 mouse allografted with mouse P388 cells assessed as body weight change at 15 to 30 mg/kg, po administered qd for 10 days measured on day 12 post last dose; type: organism-based; details: in vivo, 240 h
[7] = Terminal half life in ICR mouse at 5 mg/kg, po measured up to 24 hrs postdose; type: ADME, organism-based; details: in vivo, read-out: beta t1/2 (converted)
[8] = AUC (0 to t) in Sprague-Dawley rat at 14 mg/kg, po measured up to 24 hrs postdose; type: ADME, organism-based; set-up: time < 24 hr, dose 14 mg/kg, route oral; details: in vivo
[9] = tested on: COLO 320DM; assay: Antitumor activity against human COLO320DM cells xenografted in nude Balb/c mouse assessed as tumor growth inhibition at 30 mg/kg, po administered qd for 10 days measured on days 12, 17 and 21 post last dose; type: functional; details: 240 h, read-out: TGI
Outline: (§2)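 Tumor-bearing mice were randomized 2 days after inoculation into four groups: vehicle (1% starch, n = 4) and 15, 30 or 60 mg/kg (n = 5 each). Dosing was oral, once daily, for 10 days. Tumor size was measured by caliper on days 12, 17 and 21. Values are tumor volume reduction relative to vehicle-treated controls.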

[10] = tested on: P388; assay: Antitumor activity against mouse P388 cells allografted in immunocompetent BDF1 mouse assessed as tumor growth inhibition at 30 mg/kg, po administered qd for 10 days measured on day 12 post last dose; type: functional; details: read-out: TGI
Outline: (§3)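 Immunocompetent BDF1 (DBA2 × C57Bl6j) mice were implanted with p388 cells and randomized after 2 days into vehicle (1% starch, n = 6) and two treatment groups (n = 5 each). Dosing was oral, once daily, for 10 days. Tumor size was measured by caliper at the end. Values are tumor size reduction relative to vehicle control.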

[11] = AUC (0 to t) in ICR mouse at 5 mg/kg, po measured up to 24 hrs postdose; type: ADME, organism-based; set-up: time < 24 hr, dose 5 mg/kg, route oral; details: in vivo
[12] = Cmax in Beagle dog at 7 mg/kg, po measured up to 24 hrs postdose; type: ADME, organism-based, Canis lupus familiaris; set-up: dose 7 mg/kg, route oral; details: in vivo
[13] = molecular target: Cytochrome P450 2D6 (Homo sapiens, UniProt P10635); assay: Inhibition of CYP2D6 in human liver microsomes using dextromethorphan as substrate after 30 mins by LC-MS/MS analysis; type: ADME
Cytochrome P450 2D6, sequence (P10635 whole entry): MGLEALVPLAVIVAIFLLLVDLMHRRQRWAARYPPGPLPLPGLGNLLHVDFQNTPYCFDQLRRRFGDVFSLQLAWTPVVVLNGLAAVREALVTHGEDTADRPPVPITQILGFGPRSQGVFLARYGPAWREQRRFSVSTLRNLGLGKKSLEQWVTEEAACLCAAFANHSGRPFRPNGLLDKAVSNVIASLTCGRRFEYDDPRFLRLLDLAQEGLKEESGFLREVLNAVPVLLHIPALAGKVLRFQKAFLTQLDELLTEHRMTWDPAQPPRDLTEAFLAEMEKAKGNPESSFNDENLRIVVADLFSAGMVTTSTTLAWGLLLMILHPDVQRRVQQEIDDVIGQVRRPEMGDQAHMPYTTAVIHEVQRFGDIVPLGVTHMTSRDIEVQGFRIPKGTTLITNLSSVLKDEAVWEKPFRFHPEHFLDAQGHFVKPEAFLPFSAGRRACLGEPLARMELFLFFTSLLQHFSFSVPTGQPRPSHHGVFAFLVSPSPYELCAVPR

[14] = molecular target: Protein mono-ADP-ribosyltransferase PARP3 (Homo sapiens, UniProt Q9Y6F1); assay: Inhibition of human PARP3 using NAD+ as substrate by fluorescence assay
[15] = Drug excretion in Sprague-Dawley rat feces at 7 mg/kg, iv or 14 mg/kg, po measured up to 24 hrs by LC-MS/MS; type: ADME, organism-based; details: in vivo
[16] = tested on: Mus musculus; assay: Toxicity in immunodeficient nude Balb/c mouse xenografted with human COLO320DM cells assessed as animal discomfort at 15 to 60 mg/kg, po administered qd for 10 days measured on days 12, 17 and 21 post last dose; details: in vivo, 240 h
[17] = Cmax in Sprague-Dawley rat at 14 mg/kg, po measured up to 24 hrs postdose; type: ADME, organism-based; set-up: dose 14 mg/kg, route oral; details: in vivo
[18] = molecular target: Cytochrome P450 2C19 (Homo sapiens, UniProt P33261); assay: Inhibition of CYP2C19 in human liver microsomes using mephenytoin as substrate after 30 mins by LC-MS/MS analysis; type: ADME
[19] = tested on: P388; assay: Antitumor activity against mouse P388 cells allografted in immunocompetent BDF1 mouse assessed as tumor growth inhibition at 15 mg/kg, po administered qd for 10 days measured on day 12 post last dose; type: functional; details: read-out: TGI; outline: as §3
[20] = Oral bioavailability in Beagle dog at 7 mg/kg measured up to 24 hrs postdose; type: ADME, organism-based, Canis lupus familiaris; details: in vivo
[21] = molecular target: Protein mono-ADP-ribosyltransferase PARP10 (Homo sapiens, UniProt Q53GL7); assay: Inhibition of human PARP10 using NAD+ as substrate by fluorescence assay
[22] = molecular target: Protein mono-ADP-ribosyltransferase PARP16 (Homo sapiens, UniProt Q8N5Y8); assay: Inhibition of human PARP16 using NAD+ as substrate by fluorescence assay
Protein mono-ADP-ribosyltransferase PARP16, sequence (Q8N5Y8 whole entry): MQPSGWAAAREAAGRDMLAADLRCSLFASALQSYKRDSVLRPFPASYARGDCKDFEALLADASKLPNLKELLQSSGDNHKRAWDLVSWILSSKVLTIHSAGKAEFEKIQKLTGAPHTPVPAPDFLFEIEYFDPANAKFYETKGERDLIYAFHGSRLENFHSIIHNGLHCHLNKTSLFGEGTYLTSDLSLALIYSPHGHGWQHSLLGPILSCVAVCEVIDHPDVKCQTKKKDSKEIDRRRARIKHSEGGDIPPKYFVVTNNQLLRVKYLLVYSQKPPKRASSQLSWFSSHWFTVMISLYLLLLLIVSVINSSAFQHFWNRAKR

[23] = Apparent permeability across basolateral to apical side in MDCK cells expressing human MDR1 at 10 uM after 2 hrs by LC/MS/MS analysis; type: ADME, cell-based, Canis lupus familiaris; details: dog
[24] = molecular target: Cytochrome P450 2C9 (Homo sapiens, UniProt P11712); assay: Inhibition of CYP2C9 in human liver microsomes using tolbutamide as substrate after 30 mins by LC-MS/MS analysis; type: ADME
Cytochrome P450 2C9, sequence (P11712 whole entry): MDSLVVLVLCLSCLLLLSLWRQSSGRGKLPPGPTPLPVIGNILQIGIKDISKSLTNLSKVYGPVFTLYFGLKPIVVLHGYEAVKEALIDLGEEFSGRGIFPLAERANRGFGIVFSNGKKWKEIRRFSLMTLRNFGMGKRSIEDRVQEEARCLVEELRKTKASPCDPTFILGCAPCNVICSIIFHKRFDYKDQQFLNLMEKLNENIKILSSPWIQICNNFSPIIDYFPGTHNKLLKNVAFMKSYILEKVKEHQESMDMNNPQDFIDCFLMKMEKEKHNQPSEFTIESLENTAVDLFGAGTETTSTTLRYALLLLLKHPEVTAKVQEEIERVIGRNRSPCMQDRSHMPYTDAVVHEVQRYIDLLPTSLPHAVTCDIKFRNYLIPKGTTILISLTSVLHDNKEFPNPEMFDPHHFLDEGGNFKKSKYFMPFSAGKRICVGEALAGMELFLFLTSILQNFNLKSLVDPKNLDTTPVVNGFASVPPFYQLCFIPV

[25] = Kinetic solubility of the compound in PBS buffer at pH 7.4 at 25 degC after 2 hrs; type: physicochemical; details: read-out: Kinetic_solubility
[26] = tested on: COLO 320DM; assay: Antitumor activity against human COLO320DM cells xenografted in nude Balb/c mouse assessed as tumor growth inhibition at 60 mg/kg, po administered qd for 10 days measured on days 12, 17 and 21 post last dose; type: functional; details: 240 h, read-out: TGI; outline: as §2
[27] = tested on: Liver; assay: Intrinsic clearance in human liver microsomes at 3 uM incubated up to 45 mins in presence of NADPH by LC-MS/MS analysis; type: ADME, microsome; details: 0.75 h
[28] = molecular target: Cytochrome P450 3A4 (Homo sapiens, UniProt P08684); assay: Inhibition of CYP3A4 in human liver microsomes using midazolam as substrate after 30 mins by LC-MS/MS analysis; type: ADME
[29] = Terminal half life in Beagle dog at 7 mg/kg, po measured up to 24 hrs postdose; type: ADME, organism-based, Canis lupus familiaris; details: in vivo, read-out: beta t1/2 (converted)
[30] = Cmax in ICR mouse at 5 mg/kg, po measured up to 24 hrs postdose; type: ADME, organism-based; set-up: dose 5 mg/kg, route oral; details: in vivo
[31] = Inhibition of CYP1A in human liver microsomes using ethoxyresorufin as substrate after 30 mins by LC-MS/MS analysis; type: ADME
[32] = tested on: Mus musculus; assay: Toxicity in immunodeficient nude Balb/c mouse xenografted with human COLO320DM cells assessed as body weight change at 15 to 60 mg/kg, po administered qd for 10 days measured on days 12, 17 and 21 post last dose; details: in vivo, 240 h
[33] = molecular target: Serine/threonine-protein kinase 16 (Homo sapiens) (UniProt O75716); assay: Inhibition of TSF1 (unknown origin) at 10 uM after 60 mins in presence of [gamma-33P]-ATP by microplate scintillation counting; outline: as §1
Serine/threonine-protein kinase 16 (Homo sapiens), sequence (O75716 whole entry): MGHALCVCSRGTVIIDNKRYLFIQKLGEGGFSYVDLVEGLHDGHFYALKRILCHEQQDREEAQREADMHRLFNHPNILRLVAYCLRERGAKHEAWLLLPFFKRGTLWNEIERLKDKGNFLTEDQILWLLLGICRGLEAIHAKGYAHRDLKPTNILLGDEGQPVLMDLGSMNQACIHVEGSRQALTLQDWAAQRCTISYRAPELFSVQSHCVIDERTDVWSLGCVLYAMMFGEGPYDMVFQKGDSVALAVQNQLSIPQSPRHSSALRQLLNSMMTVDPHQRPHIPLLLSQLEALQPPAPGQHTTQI

[34] = Apparent permeability across apical to basolateral side in MDCK cells expressing human MDR1 at 10 uM after 2 hrs by LC/MS/MS analysis; type: ADME, cell-based, Canis lupus familiaris; details: dog
[35] = Intrinsic clearance in human hepatocytes assessed per million cells at 3 uM measured up to 120 mins by LC-MS/MS analysis; type: ADME, cell-based, Hepatocyte; details: read-out: CLH
[36] = Oral bioavailability in Sprague-Dawley rat at 14 mg/kg measured up to 24 hrs postdose; type: ADME, organism-based; details: in vivo
[37] = molecular target: Poly [ADP-ribose] polymerase 2 (Homo sapiens, UniProt Q9UGN5); assay: Inhibition of human GST-tagged PARP2 (2 to 583 residues) expressed in baculovirus infected Sf9 cell expression system using NAD+ as substrate after 4 hrs by fluorescence assay
[38] = molecular target: Dual specificity protein kinase CLK2 (Homo sapiens) (UniProt P49760); assay: Inhibition of CLK2 (unknown origin) at 10 uM after 60 mins in presence of [gamma-33P]-ATP by microplate scintillation counting; outline: as §1
Dual specificity protein kinase CLK2 (Homo sapiens), sequence (P49760 whole entry, looked up): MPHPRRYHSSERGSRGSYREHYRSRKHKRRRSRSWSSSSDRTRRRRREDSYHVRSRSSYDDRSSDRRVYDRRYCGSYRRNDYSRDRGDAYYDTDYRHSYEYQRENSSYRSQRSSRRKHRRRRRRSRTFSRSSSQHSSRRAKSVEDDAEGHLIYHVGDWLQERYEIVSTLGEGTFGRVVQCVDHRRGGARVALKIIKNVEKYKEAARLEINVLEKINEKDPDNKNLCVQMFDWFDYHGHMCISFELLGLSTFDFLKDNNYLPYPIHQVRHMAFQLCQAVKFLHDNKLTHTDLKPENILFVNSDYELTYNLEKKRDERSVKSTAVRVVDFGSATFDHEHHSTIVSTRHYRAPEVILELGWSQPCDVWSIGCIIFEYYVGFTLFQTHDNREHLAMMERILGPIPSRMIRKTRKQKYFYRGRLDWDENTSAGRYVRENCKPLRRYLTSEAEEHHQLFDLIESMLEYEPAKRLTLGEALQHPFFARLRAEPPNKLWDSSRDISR

[39] = AUC (0 to t) in Beagle dog at 7 mg/kg, po measured up to 24 hrs postdose; type: ADME, organism-based, Canis lupus familiaris; set-up: time < 24 hr, dose 7 mg/kg, route oral; details: in vivo
[40] = tested on: Mus musculus; assay: Toxicity in immunocompetent BDF1 mouse allografted with mouse P388 cells assessed as animal discomfort at 15 to 30 mg/kg, po administered qd for 10 days measured on day 12 post last dose; type: organism-based; details: in vivo, 240 h
[41] = Drug excretion in Sprague-Dawley rat urine at 7 mg/kg, iv or 14 mg/kg, po measured up to 24 hrs by LC-MS/MS; type: ADME, organism-based; details: in vivo
[42] = tested on: COLO 320DM; assay: Antitumor activity against human COLO320DM cells xenografted in nude Balb/c mouse assessed as tumor growth inhibition at 15 mg/kg, po administered qd for 10 days measured on days 12, 17 and 21 post last dose; type: functional; details: 240 h, read-out: TGI; outline: as §2
[43] = molecular target: Poly [ADP-ribose] polymerase 1 (Homo sapiens, UniProt P09874); assay: Inhibition of recombinant human PARP1 expressed in Escherichia coli using NAD+ as substrate after 10 mins by fluorescence assay
[44] = tested on: Mus musculus; assay: Clearance in ICR mouse at 5 mg/kg, po measured up to 24 hrs; type: ADME, organism-based; details: in vivo
[45] = molecular target: Protein mono-ADP-ribosyltransferase PARP15 (Homo sapiens, UniProt Q460N3); assay: Inhibition of human PARP15 using NAD+ as substrate by fluorescence assay
[46] = molecular target: Protein mono-ADP-ribosyltransferase PARP14 (Homo sapiens, UniProt Q460N5); assay: Inhibition of human PARP14 using NAD+ as substrate by fluorescence assay
Protein mono-ADP-ribosyltransferase PARP14, sequence (Q460N5 whole entry): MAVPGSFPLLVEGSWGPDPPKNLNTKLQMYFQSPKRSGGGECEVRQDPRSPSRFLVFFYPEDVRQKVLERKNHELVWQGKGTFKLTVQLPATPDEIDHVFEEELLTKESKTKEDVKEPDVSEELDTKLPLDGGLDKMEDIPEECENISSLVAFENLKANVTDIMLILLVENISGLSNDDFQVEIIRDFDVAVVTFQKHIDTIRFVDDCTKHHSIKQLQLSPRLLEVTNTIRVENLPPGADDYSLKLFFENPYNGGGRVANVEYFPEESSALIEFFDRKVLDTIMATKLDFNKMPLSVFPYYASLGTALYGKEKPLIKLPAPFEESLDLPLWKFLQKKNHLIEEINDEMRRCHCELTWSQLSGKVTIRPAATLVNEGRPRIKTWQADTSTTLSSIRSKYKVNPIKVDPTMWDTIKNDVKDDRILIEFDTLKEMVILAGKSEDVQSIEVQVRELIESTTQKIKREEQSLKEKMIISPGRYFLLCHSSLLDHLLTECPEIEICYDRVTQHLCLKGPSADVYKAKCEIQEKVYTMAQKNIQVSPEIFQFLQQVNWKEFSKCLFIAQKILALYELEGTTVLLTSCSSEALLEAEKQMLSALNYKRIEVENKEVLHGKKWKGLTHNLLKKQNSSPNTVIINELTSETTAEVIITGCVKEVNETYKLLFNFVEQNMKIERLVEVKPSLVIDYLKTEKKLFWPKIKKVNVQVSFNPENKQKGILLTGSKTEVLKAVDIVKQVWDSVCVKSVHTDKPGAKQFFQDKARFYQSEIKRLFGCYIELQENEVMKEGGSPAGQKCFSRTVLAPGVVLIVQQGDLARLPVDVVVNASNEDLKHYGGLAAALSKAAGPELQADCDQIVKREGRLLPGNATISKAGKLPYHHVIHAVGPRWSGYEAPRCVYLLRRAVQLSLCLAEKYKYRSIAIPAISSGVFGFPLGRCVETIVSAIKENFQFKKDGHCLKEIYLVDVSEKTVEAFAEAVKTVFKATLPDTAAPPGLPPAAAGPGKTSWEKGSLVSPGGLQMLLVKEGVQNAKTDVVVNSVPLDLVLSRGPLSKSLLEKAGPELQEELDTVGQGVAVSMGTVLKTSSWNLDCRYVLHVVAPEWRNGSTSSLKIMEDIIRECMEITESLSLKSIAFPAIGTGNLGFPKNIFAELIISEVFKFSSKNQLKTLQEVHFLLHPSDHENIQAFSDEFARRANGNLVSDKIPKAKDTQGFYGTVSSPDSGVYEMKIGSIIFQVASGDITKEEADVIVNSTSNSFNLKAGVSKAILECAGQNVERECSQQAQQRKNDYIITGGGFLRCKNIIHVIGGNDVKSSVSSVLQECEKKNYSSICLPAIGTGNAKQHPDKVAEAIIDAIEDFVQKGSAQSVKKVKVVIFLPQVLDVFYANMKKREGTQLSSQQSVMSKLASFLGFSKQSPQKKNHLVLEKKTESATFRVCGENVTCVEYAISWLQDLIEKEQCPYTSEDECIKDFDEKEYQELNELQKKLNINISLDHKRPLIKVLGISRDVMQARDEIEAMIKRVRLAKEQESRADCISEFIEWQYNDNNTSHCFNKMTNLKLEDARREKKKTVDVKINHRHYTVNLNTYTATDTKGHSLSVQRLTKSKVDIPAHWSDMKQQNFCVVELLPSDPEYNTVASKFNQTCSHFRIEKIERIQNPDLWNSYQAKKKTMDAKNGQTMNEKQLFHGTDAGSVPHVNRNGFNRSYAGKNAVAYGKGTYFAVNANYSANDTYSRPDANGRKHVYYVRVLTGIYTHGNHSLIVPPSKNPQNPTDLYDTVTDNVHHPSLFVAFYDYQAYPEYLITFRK

[47] = molecular target: Protein mono-ADP-ribosyltransferase PARP4 (Homo sapiens, UniProt Q9UKK3); assay: Inhibition of human PARP4 using NAD+ as substrate by fluorescence assay

Protein mono-ADP-ribosyltransferase PARP12, sequence (Q9H0J9 whole entry): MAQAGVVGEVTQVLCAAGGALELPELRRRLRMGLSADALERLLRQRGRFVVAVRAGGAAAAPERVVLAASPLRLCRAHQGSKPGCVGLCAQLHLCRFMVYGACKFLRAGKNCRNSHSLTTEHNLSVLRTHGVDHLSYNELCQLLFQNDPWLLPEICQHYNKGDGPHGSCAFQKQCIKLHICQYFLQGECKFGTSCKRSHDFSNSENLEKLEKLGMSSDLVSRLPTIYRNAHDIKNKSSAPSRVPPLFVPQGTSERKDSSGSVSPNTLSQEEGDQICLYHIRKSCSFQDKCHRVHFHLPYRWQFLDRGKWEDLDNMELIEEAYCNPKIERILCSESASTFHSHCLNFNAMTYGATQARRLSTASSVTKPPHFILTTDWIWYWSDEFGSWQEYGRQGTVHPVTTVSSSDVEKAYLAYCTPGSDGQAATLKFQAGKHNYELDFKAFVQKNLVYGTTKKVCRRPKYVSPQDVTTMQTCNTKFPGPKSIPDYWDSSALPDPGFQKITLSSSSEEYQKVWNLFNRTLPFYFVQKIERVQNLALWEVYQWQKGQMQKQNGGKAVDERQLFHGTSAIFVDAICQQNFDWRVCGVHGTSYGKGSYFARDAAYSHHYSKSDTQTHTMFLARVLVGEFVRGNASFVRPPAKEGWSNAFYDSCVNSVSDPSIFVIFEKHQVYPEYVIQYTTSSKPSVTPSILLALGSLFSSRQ

## N#Cc1ccc2c(c1)[nH]c(=O)n2[C@H]1C[C@H](c2nnc(-c3ccncn3)n2-c2ccccc2Cl)C1
[1]
  IC50: > 10 µM
[2]
  inhibition: 66%
[3]
  inhibition: 70%
[4]
  clearance: 2.33 mL/min/kg
[5]
  bioavailability: 47%
[6]
  Activity: Non-Toxic
[7]
  half-life: 1.5 h
[8]
  AUC(0-t) at 24 h: 2760 ng·h/mL
[9]
  inhibition in vivo at 30 mg/kg: 63%
[10]
  inhibition in vivo at 30 mg/kg: 57%
[11]
  AUC(0-t) at 24 h: 145 ng·h/mL
[12]
  Cmax: 5850 ng/mL
[13]
  IC50: > 25 µM
[14]
  IC50: > 100 µM
[15]
  Drug excretion: Metabolite_Notdetected
[16]
  Activity: Non-Toxic
[17]
  Cmax: 843 ng/mL
[18]
  IC50: > 25 µM
[19]
  inhibition in vivo at 15 mg/kg: 32%
[20]
  bioavailability: 91%
[21]
  IC50: > 10 µM
[22]
  IC50: > 10 µM
[23]
  Papp: 28.2 ×10⁻⁷ cm/s
[24]
  IC50: 11.9 µM
[25]
  solubility kinetic at 2 h: 31.2 µM (≈ 14.6 µg/mL)
[26]
  inhibition in vivo at 60 mg/kg: 63%
[27]
  CLH: 14.8 µL/min/mg
[28]
  IC50: 1.3 µM
[29]
  half-life: 4.7 h
[30]
  Cmax: 124 ng/mL
[31]
  IC50: > 25 µM
[32]
  Activity: Non-Toxic
[33]
  inhibition: 52%
[34]
  Papp: 5.3 ×10⁻⁷ cm/s
[35]
  hepatocyte CLint at 3 µM: 6.44 µL/min/1e6 cells
[36]
  bioavailability: 35%
[37]
  IC50: > 100 µM
[38]
  inhibition: 73%
[39]
  AUC(0-t) at 24 h: 27100 ng·h/mL
[40]
  Activity: Non-Toxic
[41]
  Drug excretion: Metabolite_Notdetected
[42]
  inhibition in vivo at 15 mg/kg: 53%
[43]
  IC50: > 100 µM
[44]
  clearance: 567 mL/min/kg
[45]
  IC50: > 10 µM
[46]
  IC50: > 10 µM
[47]
  IC50: > 100 µM
